Experimental data reported in ChEMBL document CHEMBL1138590, “Discovery of novel dihydro-9,10-ethano-anthracene carboxamides as glucocorticoid receptor modulators” (Bioorg Med Chem Lett, 2009).

Experiments:
Glucocorticoid receptor [1] = biological target: T1, Glucocorticoid receptor (Homo sapiens, UniProt P04150); experiment: Transrepression activity at GR in IL-1-beta-stimulated human A549 cells assessed as inhibition of NF-kappaB-dependent E-selectin transcription by luciferase reporter gene assay; type: cell-based
T1 sequence (P04150 whole entry): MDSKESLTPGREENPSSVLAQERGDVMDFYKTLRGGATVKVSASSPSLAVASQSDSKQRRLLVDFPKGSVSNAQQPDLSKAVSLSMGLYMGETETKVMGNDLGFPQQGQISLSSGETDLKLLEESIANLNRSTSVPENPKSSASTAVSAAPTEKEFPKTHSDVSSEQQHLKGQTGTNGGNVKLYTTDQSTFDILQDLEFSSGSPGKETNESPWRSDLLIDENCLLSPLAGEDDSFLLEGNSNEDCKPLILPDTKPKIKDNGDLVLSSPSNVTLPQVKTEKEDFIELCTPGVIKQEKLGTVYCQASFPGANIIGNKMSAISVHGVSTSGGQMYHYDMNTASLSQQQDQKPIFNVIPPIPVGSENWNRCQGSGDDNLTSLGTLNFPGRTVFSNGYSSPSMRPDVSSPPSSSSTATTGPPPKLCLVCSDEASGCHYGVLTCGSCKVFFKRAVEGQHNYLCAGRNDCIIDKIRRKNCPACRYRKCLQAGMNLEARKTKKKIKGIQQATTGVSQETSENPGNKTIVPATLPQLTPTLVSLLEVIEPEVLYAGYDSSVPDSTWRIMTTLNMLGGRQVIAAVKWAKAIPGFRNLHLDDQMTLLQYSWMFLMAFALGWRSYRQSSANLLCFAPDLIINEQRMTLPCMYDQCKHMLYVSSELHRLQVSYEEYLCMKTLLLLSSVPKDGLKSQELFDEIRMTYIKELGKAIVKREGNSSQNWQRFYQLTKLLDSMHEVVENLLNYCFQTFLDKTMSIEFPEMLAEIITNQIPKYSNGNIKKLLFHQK

Glucocorticoid receptor [2] = biological target: T1, Glucocorticoid receptor; experiment: Agonist activity at GR ligand binding domain expressed in human NP1 cells assessed as glucocorticoid response element transactivation by GAL4 luciferase reporter gene assay; type: cell-based
Estrogen receptor = biological target: T2, Estrogen receptor (Homo sapiens, UniProt P03372); experiment: Displacement of […] from estrogen receptor alpha by fluorescence polarization assay
T2 sequence (P03372 whole entry): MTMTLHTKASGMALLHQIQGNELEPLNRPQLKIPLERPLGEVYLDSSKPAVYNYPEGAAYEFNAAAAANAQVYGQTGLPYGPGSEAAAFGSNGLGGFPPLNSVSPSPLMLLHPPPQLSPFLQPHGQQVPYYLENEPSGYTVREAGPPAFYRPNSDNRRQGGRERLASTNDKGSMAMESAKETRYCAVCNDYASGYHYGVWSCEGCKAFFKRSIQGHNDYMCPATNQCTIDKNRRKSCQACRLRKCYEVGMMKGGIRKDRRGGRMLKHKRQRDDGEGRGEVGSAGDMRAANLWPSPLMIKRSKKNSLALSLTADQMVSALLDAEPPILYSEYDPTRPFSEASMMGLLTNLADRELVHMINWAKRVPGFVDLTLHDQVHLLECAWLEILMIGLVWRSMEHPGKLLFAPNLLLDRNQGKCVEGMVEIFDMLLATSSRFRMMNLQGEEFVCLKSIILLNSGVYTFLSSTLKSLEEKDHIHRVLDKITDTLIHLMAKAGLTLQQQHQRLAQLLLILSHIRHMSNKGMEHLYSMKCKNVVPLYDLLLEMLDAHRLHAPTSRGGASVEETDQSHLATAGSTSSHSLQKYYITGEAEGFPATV
Method in brief: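 Fluorescence polarization competition binding: the test compound competes with a fluorescently labelled ligand for binding to the full-length receptor or its ligand-binding domain. IC50 is fitted from the polarization signal with a four-parameter logistic equation. Ki is derived by Cheng–Prusoff, Ki = IC50/(1 + ligand concentration/Kd). Values are means of duplicate experiments.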

Androgen receptor = biological target: T3, Androgen receptor (Homo sapiens, UniProt P10275); experiment: Displacement of fluorescently labeled ligand from androgen receptor by fluorescence polarization assay
T3 sequence (P10275 whole entry): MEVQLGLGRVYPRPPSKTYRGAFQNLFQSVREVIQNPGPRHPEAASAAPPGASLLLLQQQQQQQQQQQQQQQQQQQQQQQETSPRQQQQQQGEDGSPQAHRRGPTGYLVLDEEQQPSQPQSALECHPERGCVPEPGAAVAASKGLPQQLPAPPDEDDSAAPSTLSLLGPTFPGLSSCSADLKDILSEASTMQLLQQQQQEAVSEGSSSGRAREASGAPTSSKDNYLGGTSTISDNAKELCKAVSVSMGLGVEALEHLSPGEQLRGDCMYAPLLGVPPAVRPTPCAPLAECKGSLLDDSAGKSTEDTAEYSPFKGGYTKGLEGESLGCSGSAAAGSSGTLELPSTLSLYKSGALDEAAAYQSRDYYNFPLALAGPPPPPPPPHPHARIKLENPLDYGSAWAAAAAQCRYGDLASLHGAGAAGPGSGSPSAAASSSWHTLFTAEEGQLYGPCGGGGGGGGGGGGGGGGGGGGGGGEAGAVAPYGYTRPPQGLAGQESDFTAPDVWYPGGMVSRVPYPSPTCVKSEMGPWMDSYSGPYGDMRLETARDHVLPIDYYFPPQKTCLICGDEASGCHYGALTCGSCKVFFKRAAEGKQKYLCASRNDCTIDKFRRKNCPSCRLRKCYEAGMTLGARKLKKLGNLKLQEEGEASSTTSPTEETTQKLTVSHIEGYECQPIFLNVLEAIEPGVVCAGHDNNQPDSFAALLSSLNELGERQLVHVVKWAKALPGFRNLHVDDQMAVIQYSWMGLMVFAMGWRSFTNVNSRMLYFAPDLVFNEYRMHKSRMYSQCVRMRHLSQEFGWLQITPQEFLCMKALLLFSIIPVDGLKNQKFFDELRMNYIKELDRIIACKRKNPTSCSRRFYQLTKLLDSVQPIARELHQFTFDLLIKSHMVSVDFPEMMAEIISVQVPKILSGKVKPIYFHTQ

| SMILES | EC50 (Glucocorticoid receptor [1]) | EC50 (Glucocorticoid receptor [2]) | Ki (Estrogen receptor) | Ki (Androgen receptor) |
| --- | --- | --- | --- | --- |
| C[C@@]1(C(=O)Nc2nccs2)CC2(C#N)c3ccccc3C1c1ccccc12 | 0.0194 µM | > 10 µM | 26.3 µM | > 10 µM |
| C[C@@]1(C(=O)Nc2nccs2)CC2c3ccccc3C1c1ccccc12 | – | – | 15 µM | 7.4 µM |
